According to ChEMBL document CHEMBL4257502, “Anti-cancer effect of a novel 2,3-didithiocarbamate-substituted naphthoquinone as a tumor metabolic suppressor in vitro and in vivo” (Medchemcomm, 2018):
pIC50: −log10 of the molar value. Activity calls are given as the source filed them. No cut-off for these calls is given here.

Key:
Pyruvate kinase PKM [1] = target: T1, Pyruvate kinase PKM (Homo sapiens, UniProt P14618); assay: Inhibition of PKM2 in human HCT116 cells assessed as reduction in cMYC-induced LDH gene expression at 20 uM after 8 hrs by RT-qPCR analysis; assay type: cell-based
Summary of the method: (§1)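 HCT116 cells seeded at 5 × 10^5 per well and treated 24 h later with 20 μM for 8 h. RNA extracted with TRIzol and reverse-transcribed. GLUT1, LDH and CCND1 transcripts quantified by SYBR Green qPCR.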
Target sequence in this assay (P14618 2-531 limits assumed): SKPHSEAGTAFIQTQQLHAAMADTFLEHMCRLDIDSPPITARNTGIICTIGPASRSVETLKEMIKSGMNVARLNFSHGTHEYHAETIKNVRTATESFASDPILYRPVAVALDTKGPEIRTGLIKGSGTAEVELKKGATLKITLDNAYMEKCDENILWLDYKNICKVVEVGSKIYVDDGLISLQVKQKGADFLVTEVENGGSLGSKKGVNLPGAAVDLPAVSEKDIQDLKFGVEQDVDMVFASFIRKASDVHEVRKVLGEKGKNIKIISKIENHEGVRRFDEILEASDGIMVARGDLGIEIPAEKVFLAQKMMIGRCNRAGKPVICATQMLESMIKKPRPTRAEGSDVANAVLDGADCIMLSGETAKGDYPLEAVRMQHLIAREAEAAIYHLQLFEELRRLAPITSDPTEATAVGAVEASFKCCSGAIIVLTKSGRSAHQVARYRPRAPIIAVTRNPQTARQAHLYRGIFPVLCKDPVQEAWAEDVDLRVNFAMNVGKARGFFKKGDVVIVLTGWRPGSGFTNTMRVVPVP

Pyruvate kinase PKM [2] = target: T1, Pyruvate kinase PKM; assay: Inhibition of recombinant human N-terminal His-tagged PKM1 expressed in Escherichia coli preincubated for 25 mins in presence of PEP/FBP followed by ADP/NADH addition measured after 25 mins by PK-LDH assay
Target sequence in this assay (P14618 whole entry): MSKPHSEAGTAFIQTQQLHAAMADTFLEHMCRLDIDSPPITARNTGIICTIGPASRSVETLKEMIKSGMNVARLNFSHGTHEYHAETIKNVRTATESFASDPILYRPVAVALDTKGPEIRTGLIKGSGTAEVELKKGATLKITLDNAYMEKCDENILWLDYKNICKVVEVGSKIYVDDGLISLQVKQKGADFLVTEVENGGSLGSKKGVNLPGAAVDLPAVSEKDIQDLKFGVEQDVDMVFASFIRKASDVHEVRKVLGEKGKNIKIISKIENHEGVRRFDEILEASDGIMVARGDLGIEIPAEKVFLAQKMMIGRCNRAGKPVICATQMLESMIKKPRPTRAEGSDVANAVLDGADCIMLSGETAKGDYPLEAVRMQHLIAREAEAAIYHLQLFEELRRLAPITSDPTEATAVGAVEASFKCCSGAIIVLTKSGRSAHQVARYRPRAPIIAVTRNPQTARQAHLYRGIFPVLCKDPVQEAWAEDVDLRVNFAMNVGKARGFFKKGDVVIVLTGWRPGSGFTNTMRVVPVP

HCT-116 [3] = assay: Cytotoxicity against human HCT116 cells after 48 hrs by MTS assay; assay type: functional, cell-based
Summary of the method: (§2)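 Cells seeded at 5000–10 000 per well and treated 12 h later with a range of concentrations for 48 h. Viability read by MTS reduction. IC50 reported ± SD.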

Mus musculus = assay: Toxicity in C57BL/6 mouse implanted with mouse B16 cells assessed as effect on body weight at 25 to 50 mg/kg, ip administered every 2 days for 12 days; assay type: organism-based; settings: in vivo
Summary of the method: (§3)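 Female mice given 1 × 10^6 B16 cells subcutaneously in the armpit. Dosing began about 6 days later, once tumors appeared, with N = 7 per group. Compound or vehicle (5% v/v DMAC in olive oil) was given ip every two days at 25 or 50 mg kg–1. Tumor volume was measured every two days as V = L(S2)π/6. Tumors were weighed individually. T/C was taken as relative tumor volume growth rate.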

B16 [4] = assay: Antitumor activity against mouse B16 cells implanted in C57BL/6 mouse assessed as reduction in tumor weight at 50 mg/kg, ip administered every 2 days for 12 days relative to control; assay type: functional; design: scale not given: the % may be the effect or the level left; summary of the method: as §3
Pyruvate kinase PKM [5] = target: T1, Pyruvate kinase PKM; assay: Inhibition of PKM2 in human HCT116 cells assessed as reduction in cMYC-induced GLUT1 gene expression at 20 uM after 8 hrs by RT-qPCR analysis; assay type: cell-based; summary of the method: as §1
Target sequence in this assay (P14618 2-531 limits assumed): as the sequence (P14618 2-531 limits assumed) above

Pyruvate kinase PKM [6] = target: T1, Pyruvate kinase PKM; assay: Inhibition of recombinant human N-terminal His-tagged PKM2 expressed in Escherichia coli preincubated for 25 mins in presence of PEP/FBP followed by ADP/NADH addition measured after 25 mins by PK-LDH assay
Target sequence in this assay (P14618 whole entry): as the sequence (P14618 whole entry) above

NCI-H1299 = assay: Cytotoxicity against human NCI-H1299 cells after 48 hrs by MTS assay; assay type: functional, cell-based; summary of the method: as §2
B16 [7] = assay: Antitumor activity against mouse B16 cells implanted in C57BL/6 mouse assessed as tumor weight at 25 mg/kg, ip administered every 2 days for 12 days relative to control; assay type: functional; summary of the method: as §3
[8] = tested on: spontaneous PTEN-deleted breast carcinoma (Mus musculus); assay: Antitumor activity against mouse spontaneous PTEN-deleted breast carcinoma assessed as reduction in tumor growth at 50 mg/kg, ip administered every 2 days for 36 days
HCT-116 [9] = assay: Cytotoxicity against human HCT116 cells assessed as reduction in ATP production at 10 to 20 uM after 6 hrs by CellTiter-Glo luminescent assay; assay type: functional, cell-based
Summary of the method: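 HCT116 cells seeded at 5 × 10^5 per well in 6-well plates. Exposed 24 h later to 10 μM or 20 μM for 6 h. Cellular ATP read by CellTiter-Glo luminescence.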

Pyruvate kinase PKM [10] = target: T1, Pyruvate kinase PKM; assay: Inhibition of PKM2 in human HCT116 cells assessed as reduction in beta-catenin-induced CCND1 gene expression at 20 uM after 8 hrs by RT-qPCR analysis; assay type: cell-based; summary of the method: as §1
Target sequence in this assay (P14618 2-531 limits assumed): as the sequence (P14618 2-531 limits assumed) above

[11] = tested on: spontaneous PTEN-deleted breast carcinoma (Mus musculus); assay: Antitumor activity against mouse spontaneous PTEN-deleted breast carcinoma assessed as reduction in tumor weight at 50 mg/kg, ip administered every 2 days for 36 days relative to control; design: scale not given: the % may be the effect or the level left
B16 [12] = assay: Antitumor activity against mouse B16 cells implanted in C57BL/6 mouse assessed as tumor volume at 50 mg/kg, ip administered every 2 days for 12 days measured during compound dosing relative to control; assay type: functional; summary of the method: as §3
Pyruvate kinase PKLR = Pyruvate kinase PKLR (Homo sapiens, UniProt P30613); assay: Inhibition of recombinant human N-terminal His-tagged PKL expressed in Escherichia coli preincubated for 25 mins in presence of PEP/FBP followed by ADP/NADH addition measured after 25 mins by PK-LDH assay
HeLa = assay: Cytotoxicity against human HeLa cells after 48 hrs by MTS assay; assay type: functional, cell-based; summary of the method: as §2
Homo sapiens [13] = species: Homo sapiens; assay: Selectivity ratio of IC50 for recombinant human N-terminal His-tagged PKM1 expressed in Escherichia coli to IC50 for recombinant human N-terminal His-tagged PKM2 expressed in Escherichia coli
B16 [14] = assay: Antitumor activity against mouse B16 cells implanted in ip dosed C57BL/6 mouse assessed as tumor growth inhibition administered every 2 days for 12 days; assay type: functional, organism-based; summary of the method: as §3
Pyruvate kinase PKM [15] = target: T1, Pyruvate kinase PKM; assay: Inhibition of PKM2 in human HCT116 cells measured after 8 hrs by fluorescent PK-LDH assay; assay type: cell-based
Summary of the method: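 HCT116 cells exposed to 2.5, 5, 10 or 20 μM for 8 h, then lysed in NP40 buffer. Lysate pyruvate kinase activity was measured immediately by fluorescent PK–LDH coupled assay.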
Target sequence in this assay (P14618 2-531 limits assumed): as above

MDA-MB-231 = assay: Cytotoxicity against human MDA-MB-231 cells after 48 hrs by MTS assay; assay type: functional, cell-based; summary of the method: as §2
Homo sapiens [16] = species: Homo sapiens; assay: Selectivity ratio of IC50 for recombinant human N-terminal His-tagged PKL expressed in Escherichia coli to IC50 for recombinant human N-terminal His-tagged PKM2 expressed in Escherichia coli
B16 [17] = assay: Cytotoxicity against mouse B16 cells after 48 hrs by MTS assay; assay type: functional, cell-based; summary of the method: as §2
BEAS-2B = assay: Cytotoxicity against human BEAS2B cells after 48 hrs by MTS assay; assay type: cell-based; summary of the method: as §2
MCF7 = assay: Cytotoxicity against human MCF7 cells after 48 hrs by MTS assay; assay type: functional, cell-based; summary of the method: as §2

Sequence of Pyruvate kinase PKLR (P30613 whole entry): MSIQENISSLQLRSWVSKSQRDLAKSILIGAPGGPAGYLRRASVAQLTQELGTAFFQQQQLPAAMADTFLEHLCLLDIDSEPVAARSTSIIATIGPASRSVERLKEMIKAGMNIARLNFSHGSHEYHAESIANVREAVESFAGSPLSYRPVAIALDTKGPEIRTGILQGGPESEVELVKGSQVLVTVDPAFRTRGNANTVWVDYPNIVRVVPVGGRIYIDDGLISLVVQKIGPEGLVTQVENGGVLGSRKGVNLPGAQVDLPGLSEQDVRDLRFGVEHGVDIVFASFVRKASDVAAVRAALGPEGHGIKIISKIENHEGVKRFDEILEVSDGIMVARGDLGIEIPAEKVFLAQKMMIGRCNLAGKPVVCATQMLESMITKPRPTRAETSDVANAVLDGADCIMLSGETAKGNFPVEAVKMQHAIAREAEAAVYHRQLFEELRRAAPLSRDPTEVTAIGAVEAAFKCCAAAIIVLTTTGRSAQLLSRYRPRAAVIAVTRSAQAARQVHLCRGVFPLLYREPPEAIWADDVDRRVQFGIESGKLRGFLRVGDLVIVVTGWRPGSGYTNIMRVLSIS

**Q.** With `O=C1C(CSC(=S)N2CCCCC2)=C(CSC(=S)N2CCCCC2)C(=O)c2ccccc21` as the compound, how does the inhibition (Pyruvate kinase PKM [1]) read?
**A.** Active

**Q.** And the pIC50 (Pyruvate kinase PKM [2])?
**A.** 5.29

**Q.** What about the Activity (HCT-116 [3]) of the same compound?
**A.** Dose-dependent effect

**Q.** And the pIC50 (HCT-116 [3]; HCT-116, 48 h)?
**A.** 7.11

**Q.** And the Activity (Mus musculus)?
**A.** Non-Toxic

**Q.** What about the Activity (B16 [4]) of the same compound?
**A.** 30%

**Q.** What about the inhibition (Pyruvate kinase PKM [5]) of the same compound?
**A.** Active

**Q.** What about the pIC50 (Pyruvate kinase PKM [6]) of the same compound?
**A.** 6.06

**Q.** And the Activity (NCI-H1299)?
**A.** Dose-dependent effect

**Q.** What about the pIC50 (NCI-H1299; NCI-H1299, 48 h) of the same compound?
**A.** 6.96

**Q.** What about the Activity (B16 [7]) of the same compound?
**A.** 12%

**Q.** What about the Activity [8] of the same compound?
**A.** Active

**Q.** And the Activity (HCT-116 [9])?
**A.** Active

**Q.** What about the inhibition (Pyruvate kinase PKM [10]) of the same compound?
**A.** Active

**Q.** And the Activity [11]?
**A.** 20%

**Q.** And the T/C (B16 [12])?
**A.** 40%

**Q.** And the pIC50 (Pyruvate kinase PKLR)?
**A.** 5.54

**Q.** And the Activity (HeLa)?
**A.** Dose-dependent effect

**Q.** And the pIC50 (HeLa)?
**A.** 6.91

**Q.** And the Ratio IC50 (Homo sapiens [13])?
**A.** 5.8

**Q.** And the TGI (B16 [14])?
**A.** Dose-dependent effect

**Q.** And the inhibition (Pyruvate kinase PKM [15])?
**A.** Dose-dependent effect

**Q.** And the Activity (MDA-MB-231)?
**A.** Dose-dependent effect

**Q.** What about the pIC50 (MDA-MB-231; MDA-MB-231, 48 h) of the same compound?
**A.** 6.87

**Q.** What about the Ratio IC50 (Homo sapiens [16]) of the same compound?
**A.** 3.3

**Q.** What about the Activity (B16 [17]) of the same compound?
**A.** Dose-dependent effect

**Q.** What about the pIC50 (B16 [17]; B16, 48 h) of the same compound?
**A.** 6.98

**Q.** And the pIC50 (BEAS-2B)?
**A.** 4.49

**Q.** And the Activity (MCF7)?
**A.** Dose-dependent effect

**Q.** And the pIC50 (MCF7; MCF7, 48 h)?
**A.** 7.21

**Q.** `CC(C)=CC[C@@H](O)C1=CC(=O)c2c(O)ccc(O)c2C1=O` was tested. Which Ratio IC50 (Homo sapiens [13]) did it give?
**A.** 1.5

**Q.** And the Ratio IC50 (Homo sapiens [16])?
**A.** 4.5
